{"source": "ChEMBL document CHEMBL1811814", "about": "“Synthesis and evaluation of indole, pyrazole, chromone and pyrimidine based conjugates for tumor growth inhibitory activities--development of highly efficacious cytotoxic agents” (Eur J Med Chem, 2010)", "type_in_all_cases": "functional", "key": {"HCT-116": {"test_system": "HCT-116", "assay": "Growth inhibition of human HCT116 cells assessed tumor cell growth at 10^-5 M", "parameters": "scale not given: the % may be the effect or the level left", "in_short": "(§1)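 NCI 60-human-tumor-cell-line panel screen. Each compound was tested at a single concentration of 10^-5 M, and percent growth of tumor cells was recorded for each cell line. Growth inhibition was expressed from these percent-growth values.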"}, "COLO 205": {"test_system": "COLO 205", "assay": "Growth inhibition of human COLO205 cells assessed tumor cell growth at 10^-5 M", "parameters": "scale not given: the % may be the effect or the level left", "in_short": "as §1"}, "PC-3": {"test_system": "PC-3", "assay": "Growth inhibition of human PC3 cells assessed tumor cell growth at 10^-5 M", "parameters": "scale not given: the % may be the effect or the level left", "in_short": "as §1"}, "A549 [1]": {"test_system": "A549", "assay": "Growth inhibition of human A549 cells"}, "NCI-H23": {"test_system": "NCI-H23", "assay": "Growth inhibition of human NCI-H23 cells"}, "A549 [2]": {"test_system": "A549", "assay": "Growth inhibition of human A549 cells assessed tumor cell growth at 10^-5 M", "parameters": "scale not given: the % may be the effect or the level left", "in_short": "as §1"}, "Malme-3M": {"test_system": "Malme-3M", "assay": "Growth inhibition of human MALME-3M cells"}, "SF-539": {"test_system": "SF-539", "assay": "Growth inhibition of human SF539 cells"}, "SR": {"test_system": "SR", "assay": "Growth inhibition of human SR cells assessed tumor cell growth at 10^-5 M", "parameters": "scale not given: the % may be the effect or the level left", "in_short": "(§2)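 Single-dose screen at 10^-5 M across the 60 human tumor cell line panel, run to NCI standards. The value is the percent growth of each cell line in the presence of compound. Compounds active at this dose moved on to five-concentration testing (10^-4 to 10^-8 M).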"}, "UACC-62": {"test_system": "UACC-62", "assay": "Growth inhibition of human UACC62 cells"}, "HL-60(TB)": {"test_system": "HL-60(TB)", "assay": "Growth inhibition of human HL-60(TB) cells"}, "OVCAR-3": {"test_system": "OVCAR-3", "assay": "Growth inhibition of human OVCAR3 cells"}, "OVCAR-8": {"test_system": "OVCAR-8", "assay": "Growth inhibition of human OVCAR8 cells"}, "MOLT-4": {"test_system": "MOLT-4", "assay": "Growth inhibition of human MOLT4 cells assessed tumor cell growth at 10^-5 M", "parameters": "scale not given: the % may be the effect or the level left", "in_short": "as §1"}, "NCI-H460": {"test_system": "NCI-H460", "assay": "Growth inhibition of human NCI-H460 cells assessed tumor cell growth at 10^-5 M", "parameters": "scale not given: the % may be the effect or the level left", "in_short": "as §1"}, "NCI-H226": {"test_system": "NCI-H226", "assay": "Growth inhibition of human NCI-H226 cells"}, "786-0": {"test_system": "786-0", "assay": "Growth inhibition of human 786-0 cells"}, "T47D": {"test_system": "T47D", "assay": "Growth inhibition of human T47D cells assessed tumor cell growth at 10^-5 M", "parameters": "scale not given: the % may be the effect or the level left", "in_short": "as §2"}, "SF-295": {"test_system": "SF-295", "assay": "Growth inhibition of human SF295 cells assessed tumor cell growth at 10^-5 M", "parameters": "scale not given: the % may be the effect or the level left", "in_short": "as §1"}, "HCC 2998": {"test_system": "HCC 2998", "assay": "Growth inhibition of human HCC2998 cells assessed tumor cell growth at 10^-5 M", "parameters": "scale not given: the % may be the effect or the level left", "in_short": "as §1"}, "SNB-19": {"test_system": "SNB-19", "assay": "Growth inhibition of human SNB19 cells"}, "NCI-H322M": {"test_system": "NCI-H322M", "assay": "Growth inhibition of human NCI-H322M cells"}, "KM12": {"test_system": "KM12", "assay": "Growth inhibition of human KM12 cells assessed tumor cell growth at 10^-5 M", "parameters": "scale not given: the % may be the effect or the level left", "in_short": "as §1"}, "RXF 393": {"test_system": "RXF 393", "assay": "Growth inhibition of human RXF393 cells assessed tumor cell growth at 10^-5 M", "parameters": "scale not given: the % may be the effect or the level left", "in_short": "as §1"}, "DU-145": {"test_system": "DU-145", "assay": "Growth inhibition of human DU145 cells assessed tumor cell growth at 10^-5 M", "parameters": "scale not given: the % may be the effect or the level left", "in_short": "as §1"}, "SW-620": {"test_system": "SW-620", "assay": "Growth inhibition of human SW620 cells"}, "[3]": {"settings": "read-out: LC50 (the source's name)"}}, "data": [{"smiles": "O=C1/C(=C\\c2ccccn2)c2ccccc2N1c1c(Cl)cccc1Cl", "values": [{"measurement": "Activity", "setting": "HCT-116", "result": -94.37, "unit": "%"}, {"measurement": "Activity", "setting": "COLO 205", "result": -1.34, "unit": "%"}, {"measurement": "Activity", "setting": "PC-3", "result": 31.44, "unit": "%"}, {"measurement": "GI50", "setting": "A549 [1]", "result": 1.9, "unit": "µM"}, {"measurement": "CC50", "setting": "A549 [1]; [3]", "result": 43.6, "unit": "µM"}, {"measurement": "GI50", "setting": "NCI-H23", "result": 3.5, "unit": "µM"}, {"measurement": "LC50 (concentration killing 50% of cells)", "setting": "NCI-H23", "result": "> 100", "unit": "µM"}, {"measurement": "Activity", "setting": "A549 [2]", "result": 50.33, "unit": "%"}, {"measurement": "GI50", "setting": "Malme-3M", "result": 1.9, "unit": "µM"}, {"measurement": "CC50", "setting": "Malme-3M; [3]", "result": 16.9, "unit": "µM"}, {"measurement": "GI50", "setting": "SF-539", "result": 2.4, "unit": "µM"}, {"measurement": "CC50", "setting": "SF-539; [3]", "result": "> 100", "unit": "µM"}, {"measurement": "Activity", "setting": "SR", "result": -4.3, "unit": "%"}, {"measurement": "GI50", "setting": "UACC-62", "result": 1.6, "unit": "µM"}, {"measurement": "CC50", "setting": "UACC-62; [3]", "result": 6.9, "unit": "µM"}, {"measurement": "GI50", "setting": "HL-60(TB)", "result": 3.8, "unit": "µM"}, {"measurement": "CC50", "setting": "HL-60(TB); [3]", "result": "> 100", "unit": "µM"}, {"measurement": "GI50", "setting": "OVCAR-3", "result": 1.7, "unit": "µM"}, {"measurement": "CC50", "setting": "OVCAR-3; [3]", "result": 6.9, "unit": "µM"}, {"measurement": "GI50", "setting": "OVCAR-8", "result": 2.1, "unit": "µM"}, {"measurement": "CC50", "setting": "OVCAR-8; [3]", "result": "> 100", "unit": "µM"}, {"measurement": "Activity", "setting": "MOLT-4", "result": 3.8, "unit": "%"}, {"measurement": "Activity", "setting": "NCI-H460", "result": -29.25, "unit": "%"}, {"measurement": "GI50", "setting": "NCI-H226", "result": 0.01, "unit": "µM"}, {"measurement": "CC50", "setting": "NCI-H226; [3]", "result": 9.1, "unit": "µM"}, {"measurement": "GI50", "setting": "786-0", "result": 1.9, "unit": "µM"}, {"measurement": "CC50", "setting": "786-0; [3]", "result": 6.6, "unit": "µM"}, {"measurement": "Activity", "setting": "T47D", "result": 12.74, "unit": "%"}, {"measurement": "Activity", "setting": "SF-295", "result": 12.33, "unit": "%"}, {"measurement": "Activity", "setting": "HCC 2998", "result": -82.08, "unit": "%"}, {"measurement": "GI50", "setting": "SNB-19", "result": 2.2, "unit": "µM"}, {"measurement": "CC50", "setting": "SNB-19; [3]", "result": 32.3, "unit": "µM"}, {"measurement": "GI50", "setting": "NCI-H322M", "result": 2.8, "unit": "µM"}, {"measurement": "CC50", "setting": "NCI-H322M; [3]", "result": 28.8, "unit": "µM"}, {"measurement": "Activity", "setting": "KM12", "result": -2.11, "unit": "%"}, {"measurement": "Activity", "setting": "RXF 393", "result": -35.21, "unit": "%"}, {"measurement": "Activity", "setting": "DU-145", "result": -0.09, "unit": "%"}, {"measurement": "GI50", "setting": "SW-620", "result": 1.9, "unit": "µM"}, {"measurement": "CC50", "setting": "SW-620; [3]", "result": 6.7, "unit": "µM"}]}]}
